Data from ChEMBL document CHEMBL1123886 (J Med Chem, 1987).
Calls of active or inactive are those of the source. The rule behind the calls is not given here.

What was measured:
[1] = tested on: Lewis lung carcinoma cell line; experiment: Optimal dose to inhibit the LL (Lewis lung carcinoma model) cells in vivo after intraperitoneal administration.; format: functional, Mus musculus; design: unit: mg/kg/day
Method in brief: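 Mice were inoculated iv with 10^6 Lewis lung carcinoma cells. OD is the optimal dose in mg/kg per day. Lifespan increase above 40% is significant, and long-term survival was scored at 60 days.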

P388 [2] = experiment: Percent increase in life span of the drug-treated tumor-bearing animals vs nontreated tumor-bearing controls with P388 leukemia cells.; format: functional, Mus musculus
Method in brief: (§1)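 Groups of 6. Optimal dose is in mg/kg per day. ILSmax is the % lifespan increase over untreated tumor-bearing controls at the optimal dose; above 20% counted significant. Cures are 50-day survivors.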

HCT-8 = experiment: Ability to inhibit the growth of human colon tumor HCT-8 cells in vitro.; format: functional, cell-based
Method in brief: (§2)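 Cultured leukemia L1210 or human colon tumor HCT-8 cells were exposed to drug for 40 h.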

P388/ADR [3] = experiment: Optimal dose required to inhibit the P388/ADR cells in vivo after intraperitoneal administration.; format: functional, Mus musculus; design: unit: mg/kg/day
poly[d(A-T)] = experiment: Binding constant for poly[d(A-T)] by ethidium bromide displacement
[4] = tested on: Lewis lung carcinoma cell line; experiment: Percent increase in life span, of the drug-treated tumor-bearing animals vs nontreated tumor-bearing controls with LL (Lewis lung carcinoma model) cells.; format: functional, Mus musculus
Method in brief: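 Groups of 6. Optimal dose is in mg/kg per day. ILSmax is the % lifespan increase over untreated tumor-bearing controls at the optimal dose; above 40% counted significant. Cures are 60-day survivors.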

L1210 = experiment: Ability to inhibit the growth of leukemia L1210 cells in vitro.; format: functional, cell-based; details: Mus musculus; method in brief: as §2
[5] = Lipophilicity (Rm).; format: physicochemical
P388 [6] = experiment: Optimal dose required to inhibit the P388 intraperitoneal administration.; format: functional, Mus musculus; design: unit: mg/kg/day
P388/ADR [7] = experiment: Percent increase in life span, of the drug-treated tumor-bearing animals vs nontreated tumor-bearing controls with P388/ADR cells.; format: functional, Mus musculus; method in brief: as §1
[8] = The compound was evaluated for its acid dissociation constant; format: ADME
Mus musculus = species: Mus musculus; experiment: Percent increase in life span of the drug treated tumor bearing animals vs nontreated tumor bearing controls was determined against P388/ADR cells;NA= not active; format: functional, organism-based
Method in brief: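 Mice were inoculated ip with 10^6 P388 or ADR/P388 cells. OD is the optimal dose in mg/kg per day. ILSmax is the % lifespan increase over untreated tumor-bearing controls at the OD; above 20% is significant. Long-term survival was scored at 50 days.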

SMILES	OD [1]	ILS max (P388 [2])	IC50 (HCT-8) [nM]	OD (P388/ADR [3])	Log K (poly[d(A-T)])	ILS max [4]	IC50 (L1210) [nM]	Rm [5]	OD (P388 [6])	ILS max (P388/ADR [7])	pKa [8]	ILS max (Mus musculus)
CNc1cc(NC(=O)OC)ccc1Nc1c2ccc(Cl)cc2nc2c(C)cccc12	45	173	330	45	7.52	143	185	0.67	45	79		
CNc1cc(NC(=O)OC)ccc1Nc1c2ccc(Br)cc2nc2c(OC)cccc12	100	98		65	6.43	31	360	0.55	65	20		
CNc1cc(NC(=O)OC)ccc1Nc1c2ccccc2nc2cc(Br)ccc12	45	101	800	45	6.87	86	341	0.7	45	29		
CNc1cc(NC(C)=O)ccc1Nc1c2ccccc2nc2ccccc12		96		65	6.79			0.3	65		7.8	inactive
CN(C)c1cc(NS(C)(=O)=O)ccc1Nc1c2ccccc2nc2ccccc12				100				0.41	166	41		
CNc1cc(NC(=O)OC)ccc1Nc1c2ccc(F)cc2nc2c(OC)cccc12	45	125	1600	45	6.27	52	940	0.45	100			inactive
CNc1cc(NC(=O)OC)ccc1Nc1c2ccc(F)cc2nc2c(C)cccc12	45	43	610	65	7.37	126	520	0.52	65	47		
CNC(=O)c1cccc2c(Nc3ccc(NC(=O)OC)cc3NC)c3cccc(OC)c3nc12	65	92		45	6.95	47	1750	0.45	65	31		
COC(=O)Nc1ccc(Nc2c3ccccc3nc3ccccc23)c(N(C)C)c1		20		30	5.88			0.56	45		7.85	inactive
COc1cc(NC(C)=O)ccc1Nc1c2ccccc2nc2ccccc12		50		8.9	6.1			0.3	13.3		7.79	inactive
CNc1cc(NC(=O)OC)ccc1Nc1c2ccccc2nc2cc(I)ccc12	65	92	350	100	6.12	68	110	0.65	45			inactive
CNc1cc(NC(=O)OC)ccc1Nc1c2ccccc2nc2c(F)cccc12	65	103	2800	100	5.82	77	1400	0.37	65	43		
CNc1cc(NC(=O)OC)ccc1Nc1c2ccccc2nc2c(C)cccc12	20	114	190	20	6.74	122	101	0.56	13.3	43		
CNC(=O)c1cccc2c(Nc3ccc(NC(=O)OC)cc3NC)c3cccc(C)c3nc12	30	99	1850	30	7.12	84	1200	0.5	20	35		
COc1cc(NS(C)(=O)=O)ccc1Nc1c2ccccc2nc2ccccc12 [AMSACRINE]								0.18				inactive
